These results are taken from ChEMBL document CHEMBL5338796, “Discovery of a Selective and Orally Bioavailable FGFR2 Degrader for Treating Gastric Cancer” (J Med Chem, 2023).

Calls of active or inactive are those of the source. The calls are words filed in the database; no cut-off is given here.

One may read the Tmax as the time from dosing to the highest level. Broadly, the clearance is a measure of how efficiently the substance is removed, as volume per time. The IC50 is the concentration needed to halve the response being measured. The term inhibition denotes the change of the read-out against control, counted positive when it falls. Read a low inhibition as a weak effect.

Series [1] deals with Fibroblast growth factor receptor 2 (Homo sapiens) (UniProt P21802). As to the kind of experiment: Induction of FGFR2 receptor relocalization in human KATO III stomach cancer cell line at 100 nM measured for 3 hrs by immunofluorescence assay. It counts as cell-based. Particulars: filed as activator. In short, it runs like this:
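KATO III cells treated with 100 nM for 3 or 6 h, fixed in 2% formaldehyde 2 min, blocked 5% BSA 1 h, anti-FGFR2 overnight, Alexa Fluor 488 secondary 1 h, DAPI 10 min; imaged by fluorescence microscopy.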

Series [2] deals with T1, Protein cereblon/Fibroblast growth factor receptor 2 (Homo sapiens, UniProt P21802+Q96SW2). As to the kind of experiment: PROTAC activity at CRBN/FGFR2 in human KATO III stomach cancer cell line assessed as FGFR2 degradation by measuring FGFR2 expression level upto 300 nM measured for 6 hrs by Western blotting analysis. It counts as cell-based. The gist of the method:
(§1)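 KATO III cells treated 6 h across 0.5–10,000 nM (DMSO stock, final DMSO below 0.5%); FGFR2 immunoblotted, quantified as FGFR2/β-actin ratio normalized to DMSO-treated cells, three independent biological experiments; DC50 and Dmax derived from the curve.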

For series [3], the system named is SNU-16. Briefly: Antitumor activity against human SNU-16 cells xenografted in BALB/c nude mouse assessed as reduction in FGFR phosphorylation in tumor at 20 mg/kg, po measured at 4 hrs. It counts as functional, organism-based. The gist of the method: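 Female BALB/c nude mice, 5 weeks old (20–22 g), s.c. right-flank SNU-16 implants, randomized by body weight into groups (n = 5) once tumours reached 50–100 mm3. Dosing 20 mg/kg/day intragastric in 0.5% CMC-Na for 15 d; vehicle controls. Tumour width and length measured every 2 days; tumours harvested 4 h after last dose and lysates immunoblotted for pFGFR, FGFR2, pPLCγ, pErk.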
In general terms: Xenograft models place foreign cells or tissue in a host animal.

Series [4] in a line: Toxicity in ICR mouse assessed as change in kidney weight at 20 mg/kg, po measured for 30 days. Format: organism-based. Particulars: in vivo, 720 h, time 30 day. In short, it runs like this:
(§2)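 ICR mice (n = 6) were dosed orally at 20 mg/kg/day for 30 days, alongside vehicle-treated controls. Mortality and clinical signs were checked daily. At the end, body and organ weights were recorded. Heart, liver, spleen, lung and kidney were examined by hematoxylin and eosin staining.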

The nature of series [5]: Tmax in mouse at 20 mg/kg, po measured at 0.25 to 24 hrs by LC-MS/MS analysis. The settings on record: in vivo.
A short description of series [6]: Toxicity in ICR mouse assessed as morphological changes in kidney at 20 mg/kg, po measured for 30 days by hematoxyin-eosin staining based analysis. It counts as organism-based. Particulars: in vivo, 720 h, time 30 day. In short, it runs like this: as §2
The nature of series [7]: Clearance in mice at 3 mg/kg, iv measured at 0.083 to 24 hrs by LC-MS/MS analysis. Particulars: mouse, in vivo.
In series [8] the test system is NCI-H1975. Briefly: Antiproliferative activity against human NCI-H1975 cells assessed as reduction in cell viability measured for 72 hrs by celltiter-glo reagent based assay. Format: functional. The settings on record: NCI-H1975, 72 h. The gist of the method: (§3)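 Cancer lines KATO III, SNU16, NCI-H716, NCI-H1975, MV-4-11 and HEK293T treated 72 h; antiproliferative IC50 given as mean ± s.d. from three independent biological experiments.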
(ATP-based viability assays read luminescence as a measure of living cells.)

Series [9] in a line: Toxicity in ICR mouse assessed as change in lung weight at 20 mg/kg, po measured for 30 days. Format: organism-based. The settings on record: in vivo, 720 h, time 30 day. The gist of the method:
as §2

For series [10], the target named is T1, Protein cereblon/Fibroblast growth factor receptor 2. Briefly: PROTAC activity at CRBN/FGFR2 in human KATO III stomach cancer cell line assessed as FGFR2 degradation measured for 6 hrs in presence of bortezomib by immunoblot analysis. It counts as cell-based. The gist of the method:
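KATO III cells were pretreated with 1 μM proteasome inhibitor (MG132 or bortezomib), then exposed to degrader at 100 nM for 6 h. FGFR2 was read by immunoblot against β-actin loading, with ECL detection.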

Series [11] has as its system MV4-11. As to the kind of experiment: Antiproliferative activity against human MV4-11 cells assessed as reduction in cell viability measured for 72 hrs by celltiter-glo reagent based assay. The settings on record: MV4-11, 72 h. It counts as functional. In short, it runs like this: as §3
Series [12] has as its target Fibroblast growth factor receptor 4 (Homo sapiens) (UniProt P22455). As to the kind of experiment: Induction of FGFR4 degradation in human Huh-7 cells at 100 nM measured for 6 hrs Western blot analysis. It counts as cell-based. In short, it runs like this: (§4)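 NCI-H1581 (FGFR1), MCF7 (FGFR3) and Huh7 (FGFR4) cells, which endogenously express the isoforms, treated with 100 nM for 6 h; isoform levels by Western blot against β-actin, three biologically independent experiments.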

A short description of series [13]: Hepatotoxicity in ICR mouse assessed as effect on ALT level at 20 mg/kg, po measured for 30 days. Format: toxicity, organism-based. The settings on record: in vivo, 720 h, time 30 day. The gist of the method:
(§5)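 ICR mice given 20 mg/kg/day orally for 30 days (n = 6), vehicle controls; mortality and clinical signs checked daily, then AST/ALT and creatinine, organ weights, haematology and H&E of heart, liver, spleen, lung, kidney.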

The nature of series [14]: Toxicity in ICR mouse assessed as change in heart weight at 20 mg/kg, po measured for 30 days. Format: organism-based. Particulars: in vivo, 720 h, time 30 day. The gist of the method:
as §2

In series [15] the target is T1, Protein cereblon/Fibroblast growth factor receptor 2. Briefly: PROTAC activity at CRBN/FGFR2 in human KATO III stomach cancer cell line at 100 nM measured for 6 hrs by Western blot analysis relative to control. It counts as cell-based. The gist of the method:
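KATO III cells treated for 6 h at the stated concentrations, added from 10 mM DMSO stocks (final DMSO below 0.5%). Cells were washed with PBS and lysed in 2× loading buffer, then run on SDS-PAGE and blotted to PVDF. Anti-FGFR2 was applied overnight at 4 °C, with ECL detection. FGFR2 was expressed as FGFR2/β-actin, normalized to DMSO-treated cells, from three independent biological experiments.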
(A western blot detects proteins with antibodies after separation by electrophoresis.)

Series [16] has the same target. As to the kind of experiment: PROTAC activity at CRBN/FGFR2 in human KATO III stomach cancer cell line assessed as FGFR2 degradation by measuring FGFR2 expression level at 0.5 to 100 nM measured for 6 hrs by Western blotting analysis. It counts as cell-based. The settings on record: dose 0.5-100 nM. The gist of the method: as §1
Series [17] has as its system KATO III stomach cancer cell line. As to the kind of experiment: Antiproliferative activity against human KATO III stomach cancer cell line assessed as reduction in cell viability measured for 72 hrs by celltiter-glo reagent based assay. Format: functional. The gist of the method: as §3
The target of series [18] is Tyrosine-protein kinase ABL1 (Homo sapiens) (UniProt P00519). As to the kind of experiment: Inhibition of human ABL1 at 1000 nM by KINOMEscan analysis relative to control.
In series [19] the target is Fibroblast growth factor receptor 3 (Homo sapiens) (UniProt P22607). As to the kind of experiment: Induction of FGFR3 degradation in human MCF7 cells at 100 nM measured for 6 hrs Western blot analysis. Format: cell-based. In short, it runs like this: as §4
For series [20], the target named is Macrophage colony-stimulating factor 1 receptor (Homo sapiens) (UniProt P07333). As to the kind of experiment: Induction of CSF1R degradation in human THP-1 cells at 0.5 to 10 uM measured for 6 hrs Western blot analysis. It counts as cell-based. Particulars: dose 0.0005-10 µM, in the assay text read “0.5 nM to 10 uM” for “0.5 to 10 uM”. In short, it runs like this: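 THP-1 cells exposed 6 h to 0.5–10,000 nM degrader (from 10 mM DMSO stock, final DMSO below 0.5%); lysates in 2× loading buffer, SDS-PAGE, PVDF, anti-CSF1R (1:1000) with β-actin loading control, ECL detection.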

The subject of series [21] is SNU-16. As to the kind of experiment: Antiproliferative activity against human SNU-16 cells assessed as reduction in cell viability measured for 72 hrs by celltiter-glo reagent based assay. Format: functional. The settings on record: SNU-16, 72 h. In short, it runs like this: as §3
Series [22] can be described thus: Nephrotoxicity in ICR mouse assessed as effect on creatinine level at 20 mg/kg, po measured for 30 days. It counts as toxicity, organism-based. The settings on record: in vivo, 720 h, time 30 day. In short, it runs like this:
as §5

T1 sequence (P21802 22-821 limits assumed): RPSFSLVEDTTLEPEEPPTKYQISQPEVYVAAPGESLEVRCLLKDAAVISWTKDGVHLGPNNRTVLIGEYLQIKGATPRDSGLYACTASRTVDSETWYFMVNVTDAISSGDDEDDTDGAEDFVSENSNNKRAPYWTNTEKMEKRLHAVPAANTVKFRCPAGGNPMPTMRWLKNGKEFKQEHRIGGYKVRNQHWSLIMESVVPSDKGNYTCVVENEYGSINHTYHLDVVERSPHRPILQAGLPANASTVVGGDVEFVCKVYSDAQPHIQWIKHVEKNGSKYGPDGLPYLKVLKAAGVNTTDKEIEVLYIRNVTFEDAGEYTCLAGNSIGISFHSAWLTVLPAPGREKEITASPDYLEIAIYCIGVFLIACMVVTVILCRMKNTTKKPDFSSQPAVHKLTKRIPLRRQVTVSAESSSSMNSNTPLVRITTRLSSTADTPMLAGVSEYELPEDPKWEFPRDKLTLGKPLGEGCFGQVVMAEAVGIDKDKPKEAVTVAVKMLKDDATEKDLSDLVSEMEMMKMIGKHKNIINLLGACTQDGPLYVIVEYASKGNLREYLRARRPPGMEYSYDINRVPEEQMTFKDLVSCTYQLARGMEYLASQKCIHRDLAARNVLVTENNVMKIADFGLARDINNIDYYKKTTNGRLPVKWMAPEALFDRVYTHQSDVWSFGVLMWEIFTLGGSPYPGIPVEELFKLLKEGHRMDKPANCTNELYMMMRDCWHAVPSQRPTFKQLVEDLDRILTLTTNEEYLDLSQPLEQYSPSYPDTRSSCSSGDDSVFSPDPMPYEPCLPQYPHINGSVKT
T1 sequence (Q96SW2 whole entry partner): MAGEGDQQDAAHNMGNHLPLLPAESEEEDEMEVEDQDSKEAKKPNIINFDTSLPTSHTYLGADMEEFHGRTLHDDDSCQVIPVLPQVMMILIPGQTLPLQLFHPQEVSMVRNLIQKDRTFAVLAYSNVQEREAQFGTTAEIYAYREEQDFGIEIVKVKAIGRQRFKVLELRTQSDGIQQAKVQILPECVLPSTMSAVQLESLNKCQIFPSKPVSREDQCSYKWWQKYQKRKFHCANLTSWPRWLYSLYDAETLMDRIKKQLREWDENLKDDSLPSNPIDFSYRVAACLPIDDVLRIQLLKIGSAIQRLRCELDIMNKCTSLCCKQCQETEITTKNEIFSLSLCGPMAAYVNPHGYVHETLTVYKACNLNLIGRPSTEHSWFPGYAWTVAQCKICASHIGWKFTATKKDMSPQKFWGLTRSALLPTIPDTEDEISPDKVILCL
Sequence of Fibroblast growth factor receptor 4 (Homo sapiens) (P22455 22-802 limits assumed): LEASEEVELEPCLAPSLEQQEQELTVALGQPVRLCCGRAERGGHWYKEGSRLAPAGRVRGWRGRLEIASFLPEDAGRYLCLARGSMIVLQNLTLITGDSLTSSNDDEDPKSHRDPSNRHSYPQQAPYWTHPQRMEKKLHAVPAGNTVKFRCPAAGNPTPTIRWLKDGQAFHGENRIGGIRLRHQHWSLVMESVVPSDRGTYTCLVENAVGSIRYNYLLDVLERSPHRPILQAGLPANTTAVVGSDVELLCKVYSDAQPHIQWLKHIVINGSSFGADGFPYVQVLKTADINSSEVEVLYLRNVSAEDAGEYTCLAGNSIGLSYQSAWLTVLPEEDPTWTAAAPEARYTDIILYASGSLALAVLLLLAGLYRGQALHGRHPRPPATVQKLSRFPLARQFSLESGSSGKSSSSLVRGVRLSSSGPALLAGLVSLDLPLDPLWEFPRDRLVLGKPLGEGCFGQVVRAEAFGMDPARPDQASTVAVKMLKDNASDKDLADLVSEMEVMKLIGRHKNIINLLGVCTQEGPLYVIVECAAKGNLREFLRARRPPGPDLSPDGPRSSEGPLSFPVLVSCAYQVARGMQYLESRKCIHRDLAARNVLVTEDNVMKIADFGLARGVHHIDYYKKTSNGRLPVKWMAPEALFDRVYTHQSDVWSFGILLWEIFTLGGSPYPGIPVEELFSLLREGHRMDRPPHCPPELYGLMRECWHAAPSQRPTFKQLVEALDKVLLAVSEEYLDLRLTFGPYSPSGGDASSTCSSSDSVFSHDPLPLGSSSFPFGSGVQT
Sequence of Tyrosine-protein kinase ABL1 (Homo sapiens) (P00519 whole entry): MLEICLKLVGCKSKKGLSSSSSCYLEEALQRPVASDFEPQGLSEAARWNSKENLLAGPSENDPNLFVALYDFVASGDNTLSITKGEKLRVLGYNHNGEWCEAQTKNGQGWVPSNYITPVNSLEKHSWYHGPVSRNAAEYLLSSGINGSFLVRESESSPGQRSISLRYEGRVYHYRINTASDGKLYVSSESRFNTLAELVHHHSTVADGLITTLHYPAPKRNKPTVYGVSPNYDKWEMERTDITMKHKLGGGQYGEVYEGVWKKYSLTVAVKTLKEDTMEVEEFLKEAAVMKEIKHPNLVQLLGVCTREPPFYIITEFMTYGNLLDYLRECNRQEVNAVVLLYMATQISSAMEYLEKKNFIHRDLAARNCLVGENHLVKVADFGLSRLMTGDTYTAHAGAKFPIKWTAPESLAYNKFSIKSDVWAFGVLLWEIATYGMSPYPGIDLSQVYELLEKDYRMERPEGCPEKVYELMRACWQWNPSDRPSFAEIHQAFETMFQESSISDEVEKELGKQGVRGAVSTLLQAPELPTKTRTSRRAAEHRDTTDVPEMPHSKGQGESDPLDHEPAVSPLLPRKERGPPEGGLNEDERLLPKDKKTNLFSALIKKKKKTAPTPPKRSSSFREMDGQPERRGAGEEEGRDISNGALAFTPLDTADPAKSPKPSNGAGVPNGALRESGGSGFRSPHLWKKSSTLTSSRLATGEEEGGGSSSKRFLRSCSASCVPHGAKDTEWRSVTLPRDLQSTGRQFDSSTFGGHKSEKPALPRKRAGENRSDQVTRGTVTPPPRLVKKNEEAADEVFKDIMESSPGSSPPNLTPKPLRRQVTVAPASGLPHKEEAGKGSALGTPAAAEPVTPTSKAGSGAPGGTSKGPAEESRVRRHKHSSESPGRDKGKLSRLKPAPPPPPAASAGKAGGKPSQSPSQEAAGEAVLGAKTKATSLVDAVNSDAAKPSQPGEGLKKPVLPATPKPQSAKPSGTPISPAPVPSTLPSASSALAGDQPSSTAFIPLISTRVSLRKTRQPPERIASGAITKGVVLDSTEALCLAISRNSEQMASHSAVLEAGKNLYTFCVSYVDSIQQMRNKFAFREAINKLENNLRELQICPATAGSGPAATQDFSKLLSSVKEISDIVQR
Sequence of Macrophage colony-stimulating factor 1 receptor (Homo sapiens) (P07333 whole entry): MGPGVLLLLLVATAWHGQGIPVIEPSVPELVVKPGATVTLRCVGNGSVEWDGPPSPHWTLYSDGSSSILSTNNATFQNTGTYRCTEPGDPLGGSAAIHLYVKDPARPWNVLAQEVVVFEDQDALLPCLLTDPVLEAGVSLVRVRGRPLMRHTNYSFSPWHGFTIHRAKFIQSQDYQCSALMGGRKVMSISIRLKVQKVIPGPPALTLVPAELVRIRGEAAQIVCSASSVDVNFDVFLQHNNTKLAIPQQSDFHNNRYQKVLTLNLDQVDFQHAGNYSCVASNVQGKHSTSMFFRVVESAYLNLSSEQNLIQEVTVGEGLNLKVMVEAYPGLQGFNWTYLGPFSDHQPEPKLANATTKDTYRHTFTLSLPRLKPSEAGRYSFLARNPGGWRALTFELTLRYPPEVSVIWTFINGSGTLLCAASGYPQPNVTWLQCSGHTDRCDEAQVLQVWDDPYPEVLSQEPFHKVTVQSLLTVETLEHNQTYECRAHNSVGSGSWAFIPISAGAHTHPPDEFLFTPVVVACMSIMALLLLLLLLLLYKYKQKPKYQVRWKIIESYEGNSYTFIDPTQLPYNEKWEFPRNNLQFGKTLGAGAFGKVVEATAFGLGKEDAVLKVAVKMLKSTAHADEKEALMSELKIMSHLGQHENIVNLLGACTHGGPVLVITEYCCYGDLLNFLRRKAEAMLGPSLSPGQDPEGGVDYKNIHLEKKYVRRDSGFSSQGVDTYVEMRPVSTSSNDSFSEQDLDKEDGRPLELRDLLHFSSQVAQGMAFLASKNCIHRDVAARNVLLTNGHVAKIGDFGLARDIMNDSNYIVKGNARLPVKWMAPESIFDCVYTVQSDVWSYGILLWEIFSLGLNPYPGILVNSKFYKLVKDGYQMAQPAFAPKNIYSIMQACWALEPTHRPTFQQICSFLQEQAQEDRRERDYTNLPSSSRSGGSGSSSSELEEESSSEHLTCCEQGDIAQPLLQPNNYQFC
Sequence of Fibroblast growth factor receptor 3 (Homo sapiens) (P22607 23-806 limits assumed): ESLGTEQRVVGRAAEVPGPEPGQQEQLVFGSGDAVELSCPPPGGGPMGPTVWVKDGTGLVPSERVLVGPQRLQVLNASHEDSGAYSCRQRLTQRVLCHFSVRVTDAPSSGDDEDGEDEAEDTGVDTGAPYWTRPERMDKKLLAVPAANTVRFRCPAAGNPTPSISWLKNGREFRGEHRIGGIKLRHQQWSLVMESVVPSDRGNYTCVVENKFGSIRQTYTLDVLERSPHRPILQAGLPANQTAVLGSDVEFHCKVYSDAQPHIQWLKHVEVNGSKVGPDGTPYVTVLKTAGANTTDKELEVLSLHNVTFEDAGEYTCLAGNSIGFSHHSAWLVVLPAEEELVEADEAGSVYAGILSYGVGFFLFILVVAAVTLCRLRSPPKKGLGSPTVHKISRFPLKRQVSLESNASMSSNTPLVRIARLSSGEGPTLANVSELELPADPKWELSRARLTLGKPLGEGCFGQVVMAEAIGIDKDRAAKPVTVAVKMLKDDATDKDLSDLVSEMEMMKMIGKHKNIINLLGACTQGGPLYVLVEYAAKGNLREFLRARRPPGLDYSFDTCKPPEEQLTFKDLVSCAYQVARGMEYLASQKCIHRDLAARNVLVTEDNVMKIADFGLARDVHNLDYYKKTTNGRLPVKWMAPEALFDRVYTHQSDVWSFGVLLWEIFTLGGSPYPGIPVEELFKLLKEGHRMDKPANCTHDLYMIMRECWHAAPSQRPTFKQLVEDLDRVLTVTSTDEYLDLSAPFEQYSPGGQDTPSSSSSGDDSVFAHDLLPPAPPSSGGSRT
Sequence of Fibroblast growth factor receptor 2 (Homo sapiens) (P21802 22-821 limits assumed): as the sequence (P21802 22-821 limits assumed) above

In the case of `COc1cc(OC)c(Cl)c(NC(=O)N(C)c2cc(Nc3ccc(N4CCN(C(=O)C5CCN(c6ccc7c(c6)C(=O)N(C6CCC(=O)NC6=O)C7=O)CC5)CC4)cc3)ncn2)c1Cl` (configuration not stated), the outcome in series [1] and in series [3] was Active. The result in series [2], in [10], in [12], in series [16], in [19] and in [20] was inactive. The Activity result is “Non-Toxic” in [4]; “Non-Toxic” in series [6]; “Non-Toxic” in [9]; “Non-Toxic” in series [13]; “Non-Toxic” in series [14]; 77% in series [15]. For the same compound, the Activity result in series [22] is on record as “Non-Toxic”. The Tmax in series [5] came to 2.67 h. The compound also had a clearance in series [7] of 121 mL/min/kg. Besides, the IC50 was over 10 µM in [8], over 10 µM in series [11], 29.1 nM in series [17] and 3.7 nM in series [21]. For the same compound, the inhibition in [18] was determined as 47%.
